# Test results: ChEMBL document CHEMBL1221298, “InCl3 mediated one-pot multicomponent synthesis, anti-microbial, antioxidant and anticancer evaluation of 3-pyranyl indole derivatives” (Bioorg Med Chem Lett, 2010)
# Activity calls are given as the source filed them. No cut-off for these calls is given here.
# Experiments:
# Type in all cases: functional
# Staphylococcus aureus [1] = assay: microbe, parasite or virus in culture; settings: ATCC 9144, 24 h, read-out: IZ
# Bacillus cereus [2] = assay: Antimicrobial activity against Bacillus cereus ATCC 11778 at 100 ug/ml after 24 hrs by paper disk diffusion method; settings: ATCC 11778, 24 h, read-out: IZ
# Escherichia coli [3] = assay: microbe, parasite or virus in culture; settings: ATCC 25922, 24 h, read-out: IZ
# Klebsiella pneumoniae [4] = assay: microbe, parasite or virus in culture; settings: ATCC 11298, 24 h, read-out: IZ
# Staphylococcus aureus [5] = assay: microbe, parasite or virus in culture; settings: ATCC 9144, 24 h
# Bacillus cereus [6] = assay: microbe, parasite or virus in culture; settings: ATCC 11778, 24 h
# Escherichia coli [7] = assay: microbe, parasite or virus in culture; settings: ATCC 25922, 24 h
# Klebsiella pneumoniae [8] = assay: microbe, parasite or virus in culture; settings: ATCC 11298, 24 h
# [9] = test system: Radical scavenging activity; assay: Antioxidant activity assessed as DPPH radical scavenging activity at 50 ug/ml
# Summary of the method: (§1)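 Each test sample was mixed with 1 ml DPPH in methanol, incubated at 37 °C for 30 min, and read spectrophotometrically at 517 nm with a blank reading. Scavenging % was expressed as the absorbance decrease at 517 nm relative to DPPH solution without test sample.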
# [10] = test system: Radical scavenging activity; assay: Antioxidant activity assessed as DPPH radical scavenging activity at 100 ug/ml
# Summary of the method: as §1
# [11] = test system: Radical scavenging activity; assay: Antioxidant activity assessed as DPPH radical scavenging activity at 200 ug/ml
# Summary of the method: as §1
# [12] = test system: Radical scavenging activity; assay: Antioxidant activity assessed as DPPH radical scavenging activity at 400 ug/ml
# Summary of the method: as §1
# [13] = test system: Radical scavenging activity; assay: Antioxidant activity assessed as DPPH radical scavenging activity
# Summary of the method: as §1
# [14] = Antioxidant activity assessed as ABTS radical scavenging activity at 50 ug/ml
# Summary of the method: (§2)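 Test samples at 50, 100, 200 and 400 ug/ml were each mixed with 1 ml of freshly prepared ABTS radical cation solution, adjusted to absorbance 0.7–0.9 at 734 nm. Mixtures reacted 2 h in the dark, then absorbance was read at 734 nm against a blank. Scavenging % was taken as the absorbance decrease relative to ABTS solution without test sample.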
# [15] = Antioxidant activity assessed as ABTS radical scavenging activity at 100 ug/ml
# Summary of the method: as §2
# [16] = Antioxidant activity assessed as ABTS radical scavenging activity at 200 ug/ml
# Summary of the method: as §2
# [17] = Antioxidant activity assessed as ABTS radical scavenging activity at 400 ug/ml
# Summary of the method: as §2
# [18] = Antioxidant activity assessed as ABTS radical scavenging activity
# Summary of the method: as §2
Structure (SMILES),zone of inhibition at 100 µg/mL (Staphylococcus aureus [1]) [mm],zone of inhibition at 100 µg/mL (Bacillus cereus [2]) [mm],zone of inhibition at 100 µg/mL (Escherichia coli [3]) [mm],zone of inhibition at 100 µg/mL (Klebsiella pneumoniae [4]) [mm],MIC (Staphylococcus aureus [5]) [µg/mL],MIC (Bacillus cereus [6]) [µg/mL],MIC (Escherichia coli [7]) [µg/mL],MIC (Klebsiella pneumoniae [8]) [µg/mL],Activity ([9]; at 50 µg/mL) [%],Activity ([10]; at 100 µg/mL) [%],Activity ([11]; at 200 µg/mL) [%],Activity ([12]; at 400 µg/mL) [%],IC50 [13] [µg/mL],Activity ([14]; at 50 µg/mL) [%],Activity ([15]; at 100 µg/mL) [%],Activity ([16]; at 200 µg/mL) [%],Activity ([17]; at 400 µg/mL) [%],IC50 [18] [µg/mL],Activity [9],Activity [10],other results
COc1cc(Br)c(C2C(C#N)=C(N)OC(c3c[nH]c4ccccc34)=C2C#N)cc1OC (stereo not drawn),20,14,16,19,21,24.5,29.5,33.4,51.7,53.8,57.3,64.4,< 50,18.5,20.5,24.2,26.7,880.3,–,–,–
N#CC1=C(N)OC(c2c[nH]c3ccccc23)=C(C#N)C1c1ccc(Cl)cc1 (stereo not drawn),23,18,19,18,13.4,19,21.5,17.5,–,–,–,–,–,–,–,–,–,–,inactive,inactive,Activity [11]: inactive; Activity [12]: inactive; Activity [13]: inactive; Activity [14]: inactive; Activity [15]: inactive; Activity [16]: inactive; Activity [17]: inactive; Activity [18]: inactive
N#CC1=C(N)OC(c2c[nH]c3ccccc23)=C(C#N)C1c1cccc(Br)c1 (stereo not drawn),16,14,14,14,27.5,24,30.2,26.3,–,–,–,–,–,–,–,–,–,–,inactive,inactive,Activity [11]: inactive; Activity [12]: inactive; Activity [13]: inactive; Activity [14]: inactive; Activity [15]: inactive; Activity [16]: inactive; Activity [17]: inactive; Activity [18]: inactive
N#CC1=C(N)OC(c2c[nH]c3ccccc23)=C(C#N)C1c1cccc([N+](=O)[O-])c1 (stereo not drawn),19,13,16,15,24,35.4,27.5,25.5,–,–,–,–,–,–,–,–,–,–,inactive,inactive,Activity [11]: inactive; Activity [12]: inactive; Activity [13]: inactive; Activity [14]: inactive; Activity [15]: inactive; Activity [16]: inactive; Activity [17]: inactive; Activity [18]: inactive
CN(C)c1ccc(C2C(C#N)=C(N)OC(c3c[nH]c4ccccc34)=C2C#N)cc1 (stereo not drawn),18,15,17,16,23.8,25.6,26.7,25.2,72.1,73.1,74.6,75.7,< 50,14.4,18.5,20.5,26.7,900,–,–,–
Cc1ccc(C2C(C#N)=C(N)OC(c3c[nH]c4ccccc34)=C2C#N)cc1 (stereo not drawn),20,14,15,17,22.3,25.8,36.3,25.1,24.8,25.8,28.9,30.4,1590.74,5.2,5.5,6.2,8.5,> 1000,–,–,–
Cc1ccccc1C1C(C#N)=C(N)OC(c2c[nH]c3ccccc23)=C1C#N (stereo not drawn),16,15,16,15,25,27.8,26,27.2,25.8,27.4,28.3,32.5,1371.65,10.4,17.2,21.4,25.7,> 1000,–,–,–
O=C(O)c1cn(C2CC2)c2cc(N3CCNCC3)c(F)cc2c1=O [CIPROFLOXACIN],26,25,27,26,0.2,0.3,–,0.1,–,–,–,–,–,–,–,–,–,–,–,–,–
